Converted amounts (≈) assume the structure as drawn.
What follows are compounds tested on Staphylococcus aureus (assay: Antibacterial activity against methicillin-sensitive Staphylococcus aureus ATCC 25923 measured after overnight incubation by broth double-dilution method).
Type: functional
Summary of the method: (§1)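 MIC by broth double-dilution in liquid Mueller-Hinton medium. Values are reported in µg/mL.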

Row | Structure (SMILES) | MIC
1 | CC(C)c1cccc(-n2sc3ccccc3c2=O)c1 | 0.5 µg/mL (≈ 1.86 µM)

These compounds were tested on Staphylococcus aureus (assay: Antibacterial activity against methicillin-sensitive Staphylococcus aureus ATCC 29213 measured after overnight incubation by broth double-dilution method).
Type: functional
Summary of the method: as §1

Row | Structure (SMILES) | MIC
2 | CC(C)c1cccc(-n2sc3ccccc3c2=O)c1 | ≤ 0.25 µg/mL

Each compound was assayed on Staphylococcus aureus (assay: Antibacterial activity against methicillin-resistant Staphylococcus aureus ATCC 33591 measured after overnight incubation by broth double-dilution method).
Type: functional
Summary of the method: as §1

Row | Structure (SMILES) | MIC
3 | CC(C)c1cccc(-n2sc3ccccc3c2=O)c1 | ≤ 0.25 µg/mL

These compounds were tested on Staphylococcus aureus (assay: Antibacterial activity against methicillin-resistant Staphylococcus aureus 1 measured after overnight incubation by broth double-dilution method).
Type: functional
Summary of the method: as §1

Row | Structure (SMILES) | MIC
4 | CC(C)c1cccc(-n2sc3ccccc3c2=O)c1 | ≤ 0.25 µg/mL

The compounds below were run on Staphylococcus aureus (assay: Antibacterial activity against methicillin-resistant Staphylococcus aureus 2 measured after overnight incubation by broth double-dilution method).
Type: functional
Summary of the method: as §1

Row | Structure (SMILES) | MIC
5 | CC(C)c1cccc(-n2sc3ccccc3c2=O)c1 | ≤ 0.25 µg/mL

Each compound was assayed on Staphylococcus aureus (assay: Antibacterial activity against methicillin-resistant Staphylococcus aureus BRS3 measured after overnight incubation by broth double-dilution method).
Type: functional
Summary of the method: as §1

Row | Structure (SMILES) | MIC
6 | CC(C)c1cccc(-n2sc3ccccc3c2=O)c1 | 1 µg/mL (≈ 3.71 µM)

What follows are compounds tested on Staphylococcus aureus (assay: Antibacterial activity against methicillin-resistant Staphylococcus aureus C1 measured after overnight incubation by broth double-dilution method).
Type: functional
Summary of the method: as §1

Row | Structure (SMILES) | MIC
7 | CC(C)c1cccc(-n2sc3ccccc3c2=O)c1 | ≤ 0.25 µg/mL

The compounds below were run on Staphylococcus aureus (assay: Antibacterial activity against methicillin-resistant Staphylococcus aureus C2 measured after overnight incubation by broth double-dilution method).
Type: functional
Summary of the method: as §1

Row | Structure (SMILES) | MIC
8 | CC(C)c1cccc(-n2sc3ccccc3c2=O)c1 | ≤ 0.25 µg/mL

These compounds were tested on Staphylococcus aureus (assay: Antibacterial activity against methicillin-resistant Staphylococcus aureus C7 measured after overnight incubation by broth double-dilution method).
Type: functional
Summary of the method: as §1

Row | Structure (SMILES) | MIC
9 | CC(C)c1cccc(-n2sc3ccccc3c2=O)c1 | ≤ 0.25 µg/mL

Each compound was assayed on Staphylococcus aureus (assay: Antibacterial activity against methicillin-resistant Staphylococcus aureus C14 measured after overnight incubation by broth double-dilution method).
Type: functional
Summary of the method: as §1

Row | Structure (SMILES) | MIC
10 | CC(C)c1cccc(-n2sc3ccccc3c2=O)c1 | 0.5 µg/mL (≈ 1.86 µM)

These compounds were tested on Staphylococcus aureus (assay: Antibacterial activity against methicillin-resistant Staphylococcus aureus C16 measured after overnight incubation by broth double-dilution method).
Type: functional
Summary of the method: as §1

Row | Structure (SMILES) | MIC
11 | CC(C)c1cccc(-n2sc3ccccc3c2=O)c1 | ≤ 0.25 µg/mL

The compounds below were run on Staphylococcus aureus (assay: Antibacterial activity against methicillin-resistant Staphylococcus aureus C19 measured after overnight incubation by broth double-dilution method).
Type: functional
Summary of the method: as §1

Row | Structure (SMILES) | MIC
12 | CC(C)c1cccc(-n2sc3ccccc3c2=O)c1 | ≤ 0.25 µg/mL

The compounds below were run on Staphylococcus aureus (assay: Antibacterial activity against methicillin-resistant Staphylococcus aureus G1 measured after overnight incubation by broth double-dilution method).
Type: functional
Summary of the method: as §1

Row | Structure (SMILES) | MIC
13 | CC(C)c1cccc(-n2sc3ccccc3c2=O)c1 | ≤ 0.25 µg/mL

Each compound was assayed on Staphylococcus aureus (assay: Antibacterial activity against methicillin-resistant Staphylococcus aureus G6 measured after overnight incubation by broth double-dilution method).
Type: functional
Summary of the method: as §1

Row | Structure (SMILES) | MIC
14 | CC(C)c1cccc(-n2sc3ccccc3c2=O)c1 | 0.5 µg/mL (≈ 1.86 µM)

What follows are compounds tested on Staphylococcus aureus (assay: Antibacterial activity against methicillin-resistant Staphylococcus aureus G12 measured after overnight incubation by broth double-dilution method).
Type: functional
Summary of the method: as §1

Row | Structure (SMILES) | MIC
15 | CC(C)c1cccc(-n2sc3ccccc3c2=O)c1 | 0.5 µg/mL (≈ 1.86 µM)

The compounds below were run on Staphylococcus aureus (assay: Antibacterial activity against methicillin-resistant Staphylococcus aureus G14 measured after overnight incubation by broth double-dilution method).
Type: functional
Summary of the method: as §1

Row | Structure (SMILES) | MIC
16 | CC(C)c1cccc(-n2sc3ccccc3c2=O)c1 | 0.5 µg/mL (≈ 1.86 µM)

Each compound was assayed on Staphylococcus aureus (assay: Antibacterial activity against methicillin-resistant Staphylococcus aureus NRS4 measured after overnight incubation by broth double-dilution method).
Type: functional
Summary of the method: as §1

Row | Structure (SMILES) | MIC
17 | CC(C)c1cccc(-n2sc3ccccc3c2=O)c1 | 1 µg/mL (≈ 3.71 µM)

What follows are compounds tested on Staphylococcus aureus (assay: Antibacterial activity against methicillin-resistant Staphylococcus aureus NRS51 measured after overnight incubation by broth double-dilution method).
Type: functional
Summary of the method: as §1

Row | Structure (SMILES) | MIC
18 | CC(C)c1cccc(-n2sc3ccccc3c2=O)c1 | ≤ 0.25 µg/mL

What follows are compounds tested on Staphylococcus aureus (assay: Antibacterial activity against methicillin-resistant Staphylococcus aureus NRS77 measured after overnight incubation by broth double-dilution method).
Type: functional
Summary of the method: as §1

Row | Structure (SMILES) | MIC
19 | CC(C)c1cccc(-n2sc3ccccc3c2=O)c1 | 0.5 µg/mL (≈ 1.86 µM)

These compounds were tested on Staphylococcus aureus (assay: Antibacterial activity against methicillin-resistant Staphylococcus aureus S14 measured after overnight incubation by broth double-dilution method).
Type: functional
Summary of the method: as §1

Row | Structure (SMILES) | MIC
20 | CC(C)c1cccc(-n2sc3ccccc3c2=O)c1 | ≤ 0.25 µg/mL

What follows are compounds tested on Staphylococcus aureus (assay: Antibacterial activity against methicillin-resistant Staphylococcus aureus S17 measured after overnight incubation by broth double-dilution method).
Type: functional
Summary of the method: as §1

Row | Structure (SMILES) | MIC
21 | CC(C)c1cccc(-n2sc3ccccc3c2=O)c1 | ≤ 0.25 µg/mL

What follows are compounds tested on Staphylococcus aureus (assay: Antibacterial activity against methicillin-resistant Staphylococcus aureus S22 measured after overnight incubation by broth double-dilution method).
Type: functional
Summary of the method: as §1

Row | Structure (SMILES) | MIC
22 | CC(C)c1cccc(-n2sc3ccccc3c2=O)c1 | 1 µg/mL (≈ 3.71 µM)

What follows are compounds tested on Staphylococcus aureus (assay: Antibacterial activity against methicillin-resistant Staphylococcus aureus S24 measured after overnight incubation by broth double-dilution method).
Type: functional
Summary of the method: as §1

Row | Structure (SMILES) | MIC
23 | CC(C)c1cccc(-n2sc3ccccc3c2=O)c1 | ≤ 0.25 µg/mL
